pIC50: −log10 of the molar value.
Columns and labels:
[1] = phase I dose-escalation: plasma pharmacokinetics; assay type: in vivo, patients; settings: for Cmax,ss / t1/2 / AUC0-24 h / Cmax: mean (%CV); for Tmax,ss / Tmax: median (range)
Procedure, shortened: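 Oral tablet, fasted, qd or b.i.d. (25–300 mg). Plasma sampled in cycle 0 after a single dose at pre-dose and 0.5–144 h. Under continuous dosing, sampled pre-dose on cycle 1 days 8 and 15, and on day 21 pre-dose to 24 h (b.i.d. to 12 h). Plasma stored at −80 °C. Noncompartmental analysis; arithmetic mean (%CV), Tmax median (range).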

wild-type EGFR = wild-type EGFR (Homo sapiens, UniProt P00533); experiment: kinase inhibition, wild-type EGFR; assay type: biochemical; settings: read-out: IC50 against wild-type EGFR; kinase level; unpublished data
[2] = multiple doses 21 days, 25 mg qd, n = 1
[3] = multiple doses 21 days, 50 mg qd, n = 3
[4] = multiple doses 21 days, 100 mg b.i.d., n = 3
[5] = multiple doses 21 days, 100 mg qd, n = 3
[6] = multiple doses 21 days, 200 mg qd, n = 3
[7] = multiple doses 21 days, 300 mg qd, n = 1
[8] = steady state after 21 days of multiple doses

Sequence of wild-type EGFR (P00533 25-1210): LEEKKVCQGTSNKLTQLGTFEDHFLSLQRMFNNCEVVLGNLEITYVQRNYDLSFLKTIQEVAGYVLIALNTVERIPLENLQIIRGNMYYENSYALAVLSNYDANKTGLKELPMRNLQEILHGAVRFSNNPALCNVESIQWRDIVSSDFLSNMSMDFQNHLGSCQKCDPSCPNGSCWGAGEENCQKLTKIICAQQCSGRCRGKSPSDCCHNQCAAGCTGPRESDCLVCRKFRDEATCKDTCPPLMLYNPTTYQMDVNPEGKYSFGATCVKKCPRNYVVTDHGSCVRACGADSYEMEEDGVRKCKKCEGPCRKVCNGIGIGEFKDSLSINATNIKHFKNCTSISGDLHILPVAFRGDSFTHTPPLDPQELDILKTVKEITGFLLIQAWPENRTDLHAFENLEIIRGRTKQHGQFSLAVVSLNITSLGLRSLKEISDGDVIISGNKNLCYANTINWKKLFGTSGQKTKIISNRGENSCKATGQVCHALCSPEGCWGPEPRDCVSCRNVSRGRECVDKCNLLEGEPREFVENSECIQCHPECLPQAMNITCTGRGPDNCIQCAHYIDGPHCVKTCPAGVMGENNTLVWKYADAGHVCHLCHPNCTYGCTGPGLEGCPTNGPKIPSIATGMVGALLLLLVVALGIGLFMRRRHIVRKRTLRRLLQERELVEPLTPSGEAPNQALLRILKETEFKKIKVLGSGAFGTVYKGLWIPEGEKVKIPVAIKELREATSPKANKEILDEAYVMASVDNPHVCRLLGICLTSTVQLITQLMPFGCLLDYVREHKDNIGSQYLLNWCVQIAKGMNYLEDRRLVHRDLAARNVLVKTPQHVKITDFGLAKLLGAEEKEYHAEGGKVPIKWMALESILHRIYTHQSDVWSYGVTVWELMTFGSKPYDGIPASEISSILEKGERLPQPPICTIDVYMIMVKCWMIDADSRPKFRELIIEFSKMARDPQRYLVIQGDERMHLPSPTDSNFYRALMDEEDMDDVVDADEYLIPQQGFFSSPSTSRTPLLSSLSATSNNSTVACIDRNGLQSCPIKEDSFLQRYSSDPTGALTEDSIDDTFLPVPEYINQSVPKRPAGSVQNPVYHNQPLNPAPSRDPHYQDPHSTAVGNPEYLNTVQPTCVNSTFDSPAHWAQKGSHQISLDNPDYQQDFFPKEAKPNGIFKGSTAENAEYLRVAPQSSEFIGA

Structure (SMILES): C=CC(=O)Nc1cc(Nc2ncc(Cl)c(Nc3ccccc3C(=O)C(=O)N(C)C)n2)c(OC)cc1N1CCN(C)CC1 [BPI-15086]
- dose dependence of Cmax and AUC0-t ([1]; 25 to 300 mg, single dose and multiple doses): increased in a dose-dependent manner
- Cmax,ss [1, 2]: 24.6 (NA) ng/ml
- Tmax,ss [1, 2]: 2.88 (2.88-2.88) h
- Cmax,ss [1, 3]: 48.5 (64.3) ng/ml
- Tmax,ss [1, 3]: 2.08 (2.02-4.00) h
- t1/2 ([1]; multiple doses 21 days, 50 mg qd): 8.94 (NA) h
- Cmax,ss [1, 4]: 240 (37.9) ng/ml
- Tmax,ss [1, 4]: 2.98 (2.03-3.00) h
- t1/2 ([1]; multiple doses 21 days, 100 mg b.i.d.): 4.78 (NA) h
- Cmax,ss [1, 5]: 84.6 (65.6) ng/ml
- Tmax,ss [1, 5]: 3.00 (2.00-3.95) h
- Cmax,ss [1, 6]: 209 (71.1) ng/ml
- Tmax,ss [1, 6]: 2.02 (1.98-3.00) h
- t1/2 ([1]; multiple doses 21 days, 200 mg qd): 9.09 (1.51) h
- Cmax,ss [1, 7]: 924 (NA) ng/ml
- Tmax,ss [1, 7]: 2.02 (2.02-2.02) h
- t1/2 ([1]; multiple doses 21 days, 300 mg qd): 9.84 (NA) h
- AUC0-24 h ([1]; single dose, 25 mg qd, n = 1): 285 (NA) h × ng/ml
- Cmax ([1]; single dose, 25 mg qd, n = 1): 31.6 (NA) ng/ml
- t1/2 ([1]; single dose, 25 mg qd, n = 1): 12.2 (NA) h
- Tmax ([1]; single dose, 25 mg qd, n = 1): 1.97 (1.97-1.97) h
- AUC0-24 h ([1]; single dose, 50 mg qd, n = 3): 324 (47.7) h × ng/ml
- Cmax ([1]; single dose, 50 mg qd, n = 3): 31.3 (40.1) ng/ml
- t1/2 ([1]; single dose, 50 mg qd, n = 3): 13.4 (35.2) h
- Tmax ([1]; single dose, 50 mg qd, n = 3): 2.93 (2.02-4.05) h
- AUC0-24 h ([1]; single dose, 100 mg qd, n = 3): 580 (37.3) h × ng/ml
- Cmax ([1]; single dose, 100 mg qd, n = 3): 46.1 (34.7) ng/ml
- t1/2 ([1]; single dose, 100 mg qd, n = 3): 11.3 (23.3) h
- Tmax ([1]; single dose, 100 mg qd, n = 3): 3.00 (2.03-4.00) h
- AUC0-24 h ([1]; single dose, 200 mg qd, n = 7): 2630 (91.2) h × ng/ml
- Cmax ([1]; single dose, 200 mg qd, n = 7): 273 (97.8) ng/ml
- t1/2 ([1]; single dose, 200 mg qd, n = 7): 9.91 (15.5) h
- Tmax ([1]; single dose, 200 mg qd, n = 7): 4.02 (2.02-5.13) h
- AUC0-24 h ([1]; single dose, 300 mg qd, n = 3): 3860 (41.3) h × ng/ml
- Cmax ([1]; single dose, 300 mg qd, n = 3): 354 (29.5) ng/ml
- t1/2 ([1]; single dose, 300 mg qd, n = 3): 14.1 (58.6) h
- Tmax ([1]; single dose, 300 mg qd, n = 3): 4.00 (3.98-5.00) h
- mean apparent terminal elimination half-life (t1/2), range across doses ([1]; single dose, 25-300 mg): 9.91 to 14.1 h
- Median Tmax, range across doses ([1]; single dose, lowest to highest doses 25-300 mg): 1.97 to 4.02 h
- mean Vz/F, range across doses ([1]; steady state): 556 to 3830 L
- mean apparent oral clearance (CLss/F), range across doses ([1]; steady state): 49.3 to 166 L/h
- mean t1/2, range across doses ([1]; steady state): 4.78 to 9.84 h
- Cmax,ss, range across doses [1, 8]: 24.6 to 924 ng/mL
- Tmax,ss, range across doses [1, 8]: 2.02 to 3.00 h
- pIC50 (wild-type EGFR): 6.30

Reference: PMC9271465 (ESMO Open, 2022)
